In ChEMBL document CHEMBL1687796, “Synthesis and spectrum of the neoglycoside ACHN-490” (2010):

What was measured:
[1] = tested on: Staphylococcus aureus; assay: Antibacterial activity against aminoglycoside-resistant Staphylococcus aureus expressing APH(2'') + AAC(6') by broth microdilution method; assay type: functional
Method in brief: (§1)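 MICs were measured by broth microdilution following CLSI guidance. The strains formed a 25-strain screening panel with diverse aminoglycoside resistance mechanisms. The panel included Gram-negative and S. aureus strains carrying key aminoglycoside-modifying enzymes, strains with altered permeability or efflux, and an armA ribosomal methyltransferase strain.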

[2] = tested on: Acinetobacter; assay: Antibacterial activity against aminoglycoside-resistant Acinetobacter spp. expressing APH(3')-6 by broth microdilution method; assay type: functional
Method in brief: (§2)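 Clinical aminoglycoside-resistant isolates were each carrying a single aminoglycoside-modifying enzyme. […] MICs were determined by CLSI broth microdilution.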

[3] = tested on: Acinetobacter baumannii; assay: Antibacterial activity against aminoglycoside-susceptible Acinetobacter baumannii by broth microdilution method; assay type: functional
[4] = tested on: Acinetobacter baumannii; assay: Antibacterial activity against Acinetobacter baumannii ATCC 19606 by broth microdilution method; assay type: functional; details: ATCC 19606 = CIP 70.34 = JCM 6841; method in brief: as §1
[5] = tested on: Acinetobacter calcoaceticus; assay: Antibacterial activity against aminoglycoside-resistant Acinetobacter calcoaceticus expressing AAC(6')-1 by broth microdilution method; assay type: functional; method in brief: as §2
[6] = tested on: Pseudomonas aeruginosa; assay: Antibacterial activity against Pseudomonas aeruginosa ATCC 27853 by broth microdilution method; assay type: functional
[7] = tested on: Pseudomonas aeruginosa; assay: Antibacterial activity against wild type Pseudomonas aeruginosa expressing efflux pump by broth microdilution method; assay type: functional
Method in brief: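 MIC was determined by CLSI broth microdilution, read in μg/ml. The strain came from a 25-strain screening panel with diverse aminoglycoside resistance mechanisms. The panel included strains with changes in permeability or efflux, key aminoglycoside-modifying enzymes and an armA methyltransferase strain.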

[8] = tested on: Pseudomonas aeruginosa; assay: Antibacterial activity against efflux pump deficient Pseudomonas aeruginosa by broth microdilution method; assay type: functional
[9] = tested on: Pseudomonas aeruginosa; assay: Antibacterial activity against Pseudomonas aeruginosa expressing mexXY operon by broth microdilution method; assay type: functional; method in brief: as §1
[10] = tested on: Pseudomonas aeruginosa; assay: Antibacterial activity against Pseudomonas aeruginosa expressing ANT(4')-2 by broth microdilution method; assay type: functional; method in brief: as §1
[11] = tested on: Pseudomonas aeruginosa; assay: Antibacterial activity against Pseudomonas aeruginosa expressing AAC(3)-1 by broth microdilution method; assay type: functional
[12] = tested on: Pseudomonas aeruginosa; assay: Antibacterial activity against Pseudomonas aeruginosa expressing AAC(6')-2 by broth microdilution method; assay type: functional
[13] = tested on: Klebsiella pneumoniae; assay: Antibacterial activity against Klebsiella pneumoniae ATCC 10031 by broth microdilution method; assay type: functional; method in brief: as §1
[14] = tested on: Escherichia coli; assay: Antibacterial activity against Escherichia coli ATCC 25922 by broth microdilution method; assay type: functional; method in brief: as §1
[15] = tested on: Escherichia coli; assay: Antibacterial activity against aminoglycoside-resistant Escherichia coli expressing ANT(2'')-1 by broth microdilution method; assay type: functional; method in brief: as §2
[16] = tested on: Escherichia coli; assay: Antibacterial activity against aminoglycoside-resistant Escherichia coli expressing armA methylase by broth microdilution method; assay type: functional; method in brief: as §1
[17] = tested on: Serratia marcescens; assay: Antibacterial activity against aminoglycoside-resistant Serratia marcescens expressing ANT(2''), AAC(6') by broth microdilution method; assay type: functional; method in brief: as §1
[18] = tested on: Staphylococcus aureus; assay: microbe, parasite or virus in culture
[19] = tested on: Staphylococcus aureus; assay: microbe, parasite or virus in culture; details: ATCC 29213
[20] = tested on: Staphylococcus aureus; assay: microbe, parasite or virus in culture; remark: listed apart in the source
[21] = tested on: Escherichia coli; assay: Antibacterial activity against aminoglycoside-resistant Escherichia coli expressing AAC(3)-2 by broth microdilution method
[22] = tested on: Escherichia coli; assay: Antibacterial activity against aminoglycoside-resistant Escherichia coli expressing AAC(6')-1 by broth microdilution method
[23] = tested on: Escherichia coli; assay: Antibacterial activity against aminoglycoside-resistant Escherichia coli expressing APH(3')-1b by broth microdilution method
[24] = tested on: Escherichia coli; assay: Antibacterial activity against aminoglycoside-resistant Escherichia coli expressing AAC(3)-IVa by broth microdilution method
[25] = tested on: Providencia stuartii; assay: Antibacterial activity against aminoglycoside-resistant Providencia stuartii expressing AAC(2')-1 by broth microdilution method

Measured: MIC

CN[C@@H]1[C@@H](O)[C@@H](O[C@@H]2[C@@H](O)[C@H](O[C@H]3OC(CN)=CC[C@H]3N)[C@@H](N)C[C@H]2N)OC[C@]1(C)O [SISOMICIN]
8 mg/L: [4] | [17]
0.25 mg/L: [13] | [18] | [23]
> 64 mg/L: [1] | [16] | [21]
64 mg/L: [15] | [25]
32 mg/L: [5] | [11] | [12] | [22] | [24]
0.125 mg/L: [8]
1 mg/L: [7] | [9] | [10] | [20]
0.5 mg/L: all other assays above
